Source: ChEMBL document CHEMBL1833867, “Conformationally constrained analogs of BAY 59-3074 as novel cannabinoid receptor ligands” (Bioorg Med Chem Lett, 2011)

Columns and labels:
Cannabinoid receptor 1 = Cannabinoid receptor 1 (Rattus norvegicus, UniProt P20272); assay: Displacement of [3H]CP55940 from rat cannabinoid CB1 receptor
Cannabinoid receptor 2 [1] = molecular target: Cannabinoid receptor 2 (Mus musculus, UniProt P47936); assay: Displacement of [3H]CP55940 from mouse cannabinoid CB2 receptor
Sequence of Cannabinoid receptor 2 (Mus musculus, UniProt P47936) (P47936 whole entry): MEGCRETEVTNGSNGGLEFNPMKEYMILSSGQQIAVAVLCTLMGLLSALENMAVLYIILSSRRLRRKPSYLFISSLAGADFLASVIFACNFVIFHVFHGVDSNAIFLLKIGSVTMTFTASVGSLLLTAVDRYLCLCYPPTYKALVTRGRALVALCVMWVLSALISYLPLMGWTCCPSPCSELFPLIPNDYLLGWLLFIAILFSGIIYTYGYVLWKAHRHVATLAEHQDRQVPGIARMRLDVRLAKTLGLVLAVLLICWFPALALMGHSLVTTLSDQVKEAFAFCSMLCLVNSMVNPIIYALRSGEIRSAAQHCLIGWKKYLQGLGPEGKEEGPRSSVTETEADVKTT

[2] = Selectivity ratio of Ki for rat cannabinoid CB1 receptor to Ki for human cannabinoid CB2 receptor
Cannabinoid receptor 2 [3] = molecular target: Cannabinoid receptor 2 (Homo sapiens, UniProt P34972); assay: Displacement of [3H]CP55940 from human cannabinoid CB2 receptor
Sequence of Cannabinoid receptor 2 (Homo sapiens, UniProt P34972) (P34972 whole entry): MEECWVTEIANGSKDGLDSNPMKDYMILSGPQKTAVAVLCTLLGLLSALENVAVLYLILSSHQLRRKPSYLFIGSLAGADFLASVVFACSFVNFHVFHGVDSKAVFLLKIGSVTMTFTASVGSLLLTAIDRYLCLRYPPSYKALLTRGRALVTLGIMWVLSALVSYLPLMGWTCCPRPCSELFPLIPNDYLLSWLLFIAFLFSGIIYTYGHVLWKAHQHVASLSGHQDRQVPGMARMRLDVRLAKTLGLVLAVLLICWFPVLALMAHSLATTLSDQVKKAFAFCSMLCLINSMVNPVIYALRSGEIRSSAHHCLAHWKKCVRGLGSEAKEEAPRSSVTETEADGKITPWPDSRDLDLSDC

[4] = Binding affinity to CB receptor in rat brain membranes; type: cell membranes
Summary of the method: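 Radioligand competition binding at rat CB1, displacing [3H]CP55,940.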

Sequence of Cannabinoid receptor 1 (P20272 whole entry): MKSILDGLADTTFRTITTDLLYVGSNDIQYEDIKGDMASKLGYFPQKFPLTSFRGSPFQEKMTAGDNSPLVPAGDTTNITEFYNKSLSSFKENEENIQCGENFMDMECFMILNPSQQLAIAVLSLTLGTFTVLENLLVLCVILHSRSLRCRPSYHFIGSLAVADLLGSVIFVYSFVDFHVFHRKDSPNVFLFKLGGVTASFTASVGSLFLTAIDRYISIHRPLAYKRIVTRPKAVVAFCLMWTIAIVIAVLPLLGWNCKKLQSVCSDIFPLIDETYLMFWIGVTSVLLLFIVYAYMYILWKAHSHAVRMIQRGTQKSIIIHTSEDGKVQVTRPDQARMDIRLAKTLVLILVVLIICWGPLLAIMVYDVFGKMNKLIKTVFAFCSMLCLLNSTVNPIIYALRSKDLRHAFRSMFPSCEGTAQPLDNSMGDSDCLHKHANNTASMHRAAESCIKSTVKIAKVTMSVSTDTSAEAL

SMILES	Ki (Cannabinoid receptor 1) [µM]	Ki (Cannabinoid receptor 2 [1]) [µM]	Ratio Ki [2]	Ki (Cannabinoid receptor 2 [3]) [µM]	Ki [4] [µM]
N#Cc1c(C(F)(F)F)ccc2c1oc1ccc(OS(=O)(=O)CCCC(F)(F)F)cc12	2.53	1.71	0.76	3.29	–
N#Cc1c(Oc2cccc(OS(=O)(=O)CCCC(F)(F)F)c2)cccc1C(F)(F)F	–	–	1.21	–	–
O=S(=O)(CCCC(F)(F)F)Oc1cccc(Oc2cccc3c2C[C@H](CO)C3)c1	–	–	–	–	0.00046
N#Cc1c(C(F)(F)F)ccc2c1oc1c(OS(=O)(=O)CCCC(F)(F)F)cccc12	2.28	0.41	9	0.253	–
N#Cc1c(C(F)(F)F)ccc2c1oc1cccc(OS(=O)(=O)CCCC(F)(F)F)c12	1.9	0.676	1.05	1.81	–
N#Cc1c(C(F)(F)F)ccc2c1oc1cc(OS(=O)(=O)CCCC(F)(F)F)ccc12	1.06	0.339	3.35	0.317	–
N#Cc1c(C(F)(F)F)ccc2c1Oc1c(cccc1OS(=O)(=O)CCCC(F)(F)F)C2	14.4	1.13	12.4	1.16	–
